Results: ChEMBL document CHEMBL1132707, “1-(N-alkylamino)-11-(N-ethylamino)-4,8-diazaundecanes: simple synthetic polyamine analogues that differentially alter tubulin polymerization” (J Med Chem, 1999)

Columns and labels:
Assay type in all cases: protein assay
Tubulin (Bos taurus) [1] = biological target: T1, Tubulin (Bos taurus) (UniProt Q6B856+Q862L2+Q862F3); assay: The compound (1 mM) + spermine (1 mM) mixture was evaluated for its effect on tubulin polymerization in the absence of MAPS as rate =change in OD340/min
Procedure, shortened: (§1)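 MAP-free purified tubulin, thawed immediately before use. Buffer A (0.1 M MES pH 6.7, 1.0 mM MgCl2, 0.5 mM EGTA), no GTP or organic solvent, with 1 mM analogue (or analogue plus 1 mM spermine), warmed to 37 °C. Started by 10-fold dilution of 10 mg/mL tubulin. OD340 followed from 30 s, equilibrium read at 10 min. At least three determinations, variation ≤10%.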

Tubulin (Bos taurus) [2] = biological target: T1, Tubulin (Bos taurus); assay: The compound (1 mM) + spermine (1 mM) mixture was evaluated for its effects on tubulin polymerization in the presence of MAPS as rate =change in OD340/min
Procedure, shortened: (§2)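 MAP-rich tubulin, thawed just before the reaction. Buffer A (0.1 M MES pH 6.7, 1.0 mM MgCl2, 0.5 mM EGTA) containing 1 mM analogue (or analogue plus 1 mM spermine), equilibrated at 37 °C. Started by 7.5-fold dilution of 7.5 mg/mL tubulin. OD340 followed from 30 s, equilibrium read at 20 min. At least three determinations, variation ≤10%.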

Tubulin (Bos taurus) [3] = biological target: T1, Tubulin (Bos taurus); assay: The compound was evaluated for its effect on tubulin polymerization in the absence of MAPS as rate =change in OD340/min; procedure, shortened: as §1
Tubulin (Bos taurus) [4] = biological target: T1, Tubulin (Bos taurus); assay: The compound was evaluated for its effect on tubulin polymerization in the presence of MAPS as rate =change in OD340/min; procedure, shortened: as §2
Tubulin (Bos taurus) [5] = biological target: T1, Tubulin (Bos taurus); assay: The compound was evaluated for its effect on tubulin polymerization in the presence of MAPS as equilibrium reading (20 min reading); procedure, shortened: as §2
Tubulin (Bos taurus) [6] = biological target: T1, Tubulin (Bos taurus); assay: The compound (1 mM) + spermine (1 mM) mixture was evaluated for its effects on tubulin polymerization in the absence of MAPS as equilibrium reading (10 min reading); procedure, shortened: as §1
Tubulin (Bos taurus) [7] = biological target: T1, Tubulin (Bos taurus); assay: The compound (1 mM) + spermine (1 mM) mixture was evaluated for its effects on tubulin polymerization in the presence of MAPS as equilibrium reading (20 min reading); procedure, shortened: as §2
Tubulin (Bos taurus) [8] = biological target: T1, Tubulin (Bos taurus); assay: The compound was evaluated for its effect on tubulin polymerization in the absence of MAPS as equilibrium reading (10 min reading); procedure, shortened: as §1

SMILES	Rate (delta OD340 min-1) (Tubulin (Bos taurus) [1])	Rate (delta OD340 min-1) (Tubulin (Bos taurus) [2])	Rate (delta OD340 min-1) (Tubulin (Bos taurus) [3])	Rate (delta OD340 min-1) (Tubulin (Bos taurus) [4])	Equilibrium OD340 (Tubulin (Bos taurus) [5])	Equilibrium OD340 (Tubulin (Bos taurus) [6])	Equilibrium OD340 (Tubulin (Bos taurus) [7])	Equilibrium OD340 (Tubulin (Bos taurus) [8])	Rate (Tubulin (Bos taurus) [1])
CCNCCCNCCCNCCCNCC1CC1	0.131	0.031	0.096	0.036	0.098	1.08	0.514	0.563	
CCNCCCNCCCNCCCNC[C@@H](C)CC		0.069	0.69	0.021	0.247	1.09	0.392	1.79	0.205
NCCCNCCCCNCCCN			0.14	0.055	0.624			1.31	
CCNCCCNCCCNCCCNCC1CCCCCC1	0.131	0.16	0.37	0.25	1.3	1.71	1.01	2.42	
